Data reported in the EternaBench riboswitch data.

Test system: MS2 coat protein
Assay: apparent Kd, MS2 coat protein; higher = weaker binding; RNA-MaP array; FMN 200 µM where present
Procedure, shortened: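 The apparent Kd is the median of filtered binding-curve fits, one per cluster, to green signal normalised to red-channel RNA signal and control-cluster median Fmax. The clusters were on Illumina sequencing chips, and stalled E. coli RNA polymerase had transcribed the designs on them. Titration used SNAP-549-labelled MS2 coat protein from 0.7 or 1.5 nM, doubling to 3 µM, without and then with constant ligand, in 100 mM Tris-HCl pH 7.5, 80 mM KCl, 4 mM MgCl2, BSA, DTT, yeast tRNA and Tween-20.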

[1] = designed as: OFF switch for flavin mononucleotide, no ligand
[2] = ligand present: flavin mononucleotide, designed as: OFF switch for flavin mononucleotide
[3] = designed as: ON switch for flavin mononucleotide, no ligand
[4] = ligand present: flavin mononucleotide, designed as: ON switch for flavin mononucleotide

Sequence | apparent Kd [1] [nM] | apparent Kd [2] [nM] | apparent Kd [3] [nM] | apparent Kd [4] [nM]
ACAUUGCUAGGAUAUCGCGGUAAGGACAUGAGGAUCACCCAUGUGGUGCCGUGGGAGGCCCGAGAAGGAGCGACCU | 23.1 | 25.9 | – | –
ACCAGGGAUUCAGGAUAUAUUAGCCGAGGCCGCGUAGAAGGGAAAUCCUGACAUGAGGAUCACCCAUGUCGACCCGCCUUCCAA | – | – | 43.3 | 41.9
ACCAUUUACUAAUUAUCUAUACAUGAGGAUCACCCAUGUUAAGAGGAUAUCAUCGUUCGCCGCGUUGAGAAGGCUUAGCAUUCG | 26.4 | 101 | – | –
ACCAUUUACUAGUUUUCUAUACAUGAGGAUCACCCAUGUUUUUAGGAUAUCAGCGUGAAACACGCUGAGAAGGAAGAACAUUCG | 22.6 | 31.2 | – | –
ACCGACACUUACAUGAGGAUCACCCAUGUGUGUAAUCGGACACAGGAUAUCCAUGGUAAGUAUCGGGAGAAGGGUGGAAAGAAA | – | – | 88.9 | 233
ACCGUAUGAACAUGAGGAUCACCCAUGUAUCCGAAAAGGAAUGAGGAUAUCGAUAGCAAAGCUAUCGAGAAGGCAUGGGACGGU | – | – | 742 | 389
ACCUAUGAGGAGGAUAUACGGUGCGAAAGGAAGGUAGAAGGCUUCACAUGAGGAUCACCCAUGUCUAUAAGCGA | 30.9 | 29.5 | – | –
ACCUCGUCAGGAUAUCCUAUUAAUUGUUUCAUAUUUACUAUGGAGAAGGGACAUGAGGAUCACCCAUGUUGGUC | 53.3 | 57.8 | – | –
ACGAAGAUACAGAAGGGUAAAGUAGUUAAUUAUAAGUAGGAAAUGCUCUACAGGAUAUGUUAGACAUGAGGAUCACCCAUGUAC | – | – | 30.7 | 13.1
ACGAGGCUAGGAUAUACACAUCUGAUGACUCAUCCUAAAACACAUGAGGAUCACCCAUGUAGAAGGAGCAAAUA | 20.3 | 15.1 | – | –
ACGGCAAUCGAAGGAUAUGGUUACAUGAGGAUCACCCAUGUCUAGGGUCUAAUUAGGUAUAAUUACCAGAAGGUCGAAGGCCUA | 93.7 | 122 | – | –
ACGGCAAUCGCAGGAUAUGGUUACAUGAGGAUCACCCAUGUCUAGGGUCUAAUUAGGUAUAACUACCAGAAGGGCGAAGGCCUA | 53.5 | 66 | – | –
ACGGCAGUCAGAGGAUAUGGUUACAUGAGGAUCACCCAUGUCAAGGGUCUAAUUAGGUAUAACUACCAGAAGGCUGAAGGCCUA | 64.5 | 102 | – | –
ACGUAUAGAGGAUAUAGUGAAUAUUACAUGAGGAUCACCCAUGUUCUUCAAAGCAUAUUCCUAGAAGGCUGAUGAA | 44.8 | 83.6 | – | –
ACGUAUCAUGUAGGAUAUGACCCAGGAAACUGGUCAGAAGGACAUGAGGAUCACCCAUGUAGAGUAUGUUAGGAUGACGUAUGC | 138 | 188 | – | –
ACGUUACAUGAGGAUCACCCAUGUGAGGAUAUGGUGCGGUAGUGUCCUGUCGCGUACUCCAGAAGGCGCGGGUG | 204 | 147 | – | –
ACGUUUUAUGCAGGAUAUUGACAUAUAUUUAAACAAGAAGGGCAUUACAUGAGGAUCACCCAUGUUAUAAUGGUAUUUAAGUUC | 14.7 | 15.6 | – | –
ACUACGUUAGCGAUAUGAUCGAGAGAUCAUGUCGCUAUAUUUAGAAGGACAUGAGGAUCACCCAUGUAGGAUAUGGGUCGUGGA | – | – | 158 | 35.7
ACUAGAUGAGGAUAUACACAUUUUAGUGUUCCUCUAGAUUAACAUGAGGAUCACCCAUGUAGAAGGCAUCAUUA | 59.7 | 218 | – | –
ACUAGUUGGUAAGGAUAUCCUACACUGUUCUGACCCGUGCAAGCUACAUGAGGAUCACCCAUGUGGGAGAAGGUGCGUCAACGC | 15.3 | 15.9 | – | –
ACUAUACGAGGAUAUACUGACGGGCCUCAGGCGUCCAUCAGACAUGAGGAUCACCCAUGUAGAAGGCGUAUACU | 85.5 | 196 | – | –
ACUGACAUGAGGAUCACCCAUGUCUUGAAUAGGUCAAAUUCACAGGAUAUGCGCUCGGCCAAGGCGCAGAAGGGUGAUGCAAUG | – | – | 57.9 | 11.1
ACUGGUCGAGGAUAUACAUUCGUGCUUCGGCACGUAAGGUCACAUGAGGAUCACCCAUGUAGAAGGCGACCAGU | 40.1 | 207 | – | –
ACUUAUAGAGGAUAUACAGAAUAUUACAUGAGGAUCACCCAUGUUCUUCAAUGUAUAUUUGUAGAAGGCUAAGGAA | 50.6 | 249 | – | –
ACUUUACGAGGAUAUACUGUCGGGCCUCGGGCAUACAUACGACAUGAGGAUCACCCAUGUAGAAGGCGUUUACU | 33.6 | 61.1 | – | –
AGAAAACAUGAGGAUCACCCAUGUGAGGAUAUCGAUGUCCAAGGAAGGGUGCGGGACUCGAGAAGGCACUUGGA | 72.4 | 58.8 | – | –
AGAAAACAUGAGGAUCACCCAUGUGAGGAUAUCGAUGUCCAAGGCCGGGUGCGGGACUCGAGAAGGCACUUGGG | 75.5 | 38.7 | – | –
AGAAACUACGAGAAGGACAUAUGAUUAAGACUAAACAUGAGGAUCACCCAUGUAGGAUAUCGUAGUUUCAGGAUCGUGAGAUCA | 7.27 | 20.1 | – | –

Sequence | apparent Kd [1] [nM] | apparent Kd [2] [nM] | apparent Kd [3] [nM] | apparent Kd [4] [nM]
AGAAACUAGGAGAAGGACAUAUGAUUAAGACGAAACAUGAGGAUCACCCAUGUAGGAUAUCCUAGUUUCAGGAUCGUGAGAUCA | 7.58 | 15.3 | – | –
AGAAAGUGAGGAUAUACAUGAGGAUCACCCAUGUAGAACGAGAGUUAUAAAAAUGGAAGUAGAAGGCGCAAAAG | 37.1 | 37.2 | – | –
AGACAGUCAGGAUAUACAUGAGGAUCACCCAUGUUGAGAUGUGAAAGGGCAGGAAUAGGUAGAAGGGACGAGAG | 34.6 | 33.7 | – | –
AGACAUGUCCGAGGAUAUCUGGAAACAUUUCCAAGAGAAGGCGGACAUGAGGAUCACCCAUGUCUCUCCUCAUCAAAUCCAAGU | 10.7 | 90.9 | – | –
AGACCAGUUCUAGGAUAUGUGUGACGUGAGUAAACAGAAGGAGAACAUGAGGAUCACCCAUGUGGGCCAAUCAUCCUCACGUGG | 44.9 | 371 | – | –
AGACGCAUGCAGAAGGACGACAUGAGGAUCACCCAUGUGGUCGGUAGGGUCGUAGGAUAUGCAAGGCGUUGCGAGCCAACUGUG | 118 | 26.9 | – | –
AGACGGAGCUGAGGAUAUUACAUGAGGAUCACCCAUGUAAGUCUCCAGGAAACUGGAGACAAAUGUAAGAAGGCAGCUCCGUCA | 19.3 | 29.5 | – | –
AGACUGCGUAGAAUUAGCAGCUGACAGGAUAUGACAUGAGGAUCACCCAUGUGAACUACAAAGGAUCAGAAGGGUCACGACACA | 18.6 | 30.3 | – | –
AGAGAAUACUCAGGAUAUCUUAAUAGAAAGAAUAGAGAAGGGAGACAUGAGGAUCACCCAUGUGAAGUCUUGAGACUACAUGGU | 291 | 442 | – | –
AGAGAGUGACAGAAGGGCAAGCUCGAUUGCGGAGAACGCGAUCGAGCUUGCAGGAUAUGUUGAACAUGAGGAUCACCCAUGUCA | – | – | 7.98 | 6.94
AGAGCGAUAGGAUAUACAUGAGGAUCACCCAUGUUAAAAGUGGAAUCCUUGGACGCAUGUAGAAGGAUUGCGCC | 49.7 | 94.2 | – | –
AGAUAACACCAGAAGGACAUGAGGAUCACCCAUGUAGGAUAUGGGCAUCACUCGAGAAAGAAACAACCAAAAGGACACGCGGUC | – | – | 51 | 8.36
AGAUGACAAAGUCAUCUCGCUCUGACAUGAGGAUCACCCAUGUAGGAUAUAUUACUCAAAGAGUAAUAGAAGGACAUGUGUCUG | 36.3 | 115 | – | –
AGAUGGUAUAUAGGAUAUCAUGUGCAAACAUGAGGAUCACCCAUGUAGAAACGUCAGUUUAAUAAUGAGAAGGAUAUACCAUCU | – | – | 31.9 | 11.5
AGAUGGUAUAUAGGAUAUCAUGUGCAAACAUGAGGAUCACCCAUGUAGAGACGUCAGUUUAAUAAUGAGAAGGAUAUACCAUCU | – | – | 31.9 | 14.4
AGCAAGUAUACAUGAGGAUCACCCAUGUUUUUUAGGGUUUUCAGAAGGUACAUUUUGAGAUAGAGUAAGGAUAUGAAAUAUGCG | – | – | 101 | 45.7
AGCAGACGAGGAUAUAGAUUAAAUGACAUGAGGAUCACCCAUGUGAUCGAUCUAUUUUAUUUAGAAGGUGUCUGCU | 18.1 | 32.3 | – | –
AGCAGACGAGGAUAUAGAUUUGUUAACAUGAGGAUCACCCAUGUGAUCGAUUUUUCAUAUUUAGAAGGUGUCUGCU | 83.3 | 392 | – | –
AGCAUGUUUACAUGAGGAUCACCCAUGUUUAUUUAGGAUUUCAGAAGGUACAAUUUGUGUUAGAGUAAGGAUAUGAUAUAUGCG | – | – | 12 | 8.48
AGCCCUAAUGUCAGGAUAUGCAUCCUUAAUGGACGGCAGAAGGGACAUGAGGAUCACCCAUGUAAAUAGAAAUU | 34.8 | 146 | – | –
AGCCGCUUAGGAUAUACCUAGAUUCUUCCGCGCUGUACGGUACAUGAGGAUCACCCAUGUAGAAGGAGGUGGCA | 23.5 | 29.7 | – | –
AGCGGCGCAGACCACCGCAAAACCAGAAGGACAUGAGGAUCACCCAUGUAACAAAACAGGGCGAUGUAGGAUAUGGCAAACCCA | 16.3 | 18.8 | – | –
AGCGUACAAGCUAACAUGAGGAUCACCCAUGUGGUCUCAUGCGAGGAUAUCGGGAAGGAGGAUUCCGAGAAGGUGCGGUGAGCC | – | – | 182 | 43.8
AGCUAAGAGUUAAUUGUGACAGUGAGAAGGCAAUAGUUUGUGACCGACAUGAGGAUCACCCAUGUUGAGGAUAUCACUAGCUAC | 6.83 | 19.4 | – | –
AGCUAGUACCGAGGAUAUACAUACAUGAGGAUCACCCAUGUAUACAUGAACAAUUGAGACUACAUGUAGAAGGCGGUACUAGCA | – | – | 49.9 | 18.6
AGCUAGUACGAAGGAUAUACAAACAUGAGGAUCACCCAUGUAUACAUGGUUUGAUGAGACUACAUGUAGAAGGUCGUACUAGCA | – | – | 506 | 796
AGCUAGUCAGGAUAUACGAACAUGUCAAAAGACGUGAAAGGACAUGAGGAUCACCCAUGUAGAAGGGACUAGCA | 21.4 | 46.9 | – | –
